Ecoli rRNA inh: reduced GFP signal of wild-type E. coli, primary screen, bacterial rRNA inhibitor project, GFP/RFP fluorescence, OD600, single point | E. coli WT GFP vs humanized-ribosome RFP mutants, 24 h; hits give low values; DMSO median 0, no signal -100 | GFP signal change (wild-type ribosome), % (no concentration beside the values) | 350,000 compounds, 1.6% hits | AID 720706, 2013;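 active = significant combined selectivity score with lowered wild-type GFP, culture density cut under 30%, mutant RFP and density less affected; inactive = any of these conditions unmet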
FGF22 binding: binders of human FGF22 protein, primary screen, FGF22 synaptogenesis inhibitor project, biophysical, thermal shift, single point; recombinant FGF22 thermal shift, SYPRO orange fluorescence; percent of sucrose octasulfate shift, DMSO zero; activity (Tm shift, normalised), % at 9.99 µM; AID 651658, 2012; 340,000 compounds, 1.5% hits;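 active = mean Tm shift, scaled 0 neutral to 100 positive control, at about 1.3% or above, every replicate too, limit read from the data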
Target sequence (Q9HCT0 whole entry, looked up): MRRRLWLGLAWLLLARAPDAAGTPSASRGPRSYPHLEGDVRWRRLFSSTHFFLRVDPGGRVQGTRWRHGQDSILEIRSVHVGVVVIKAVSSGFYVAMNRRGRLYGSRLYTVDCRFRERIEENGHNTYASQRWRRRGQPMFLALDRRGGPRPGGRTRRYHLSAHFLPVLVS
Vif inh: HIV Vif self-association inhibitors, primary screen, imaging, HEK293T, single point | AID 602346, 2012 | inhibition, % at 7.49 µM | HEK293T cells, Vif self-association by quenched fluorescence, 24 h | 340,000 compounds, 0.35% hits; in the data active = inhibition above about 50%, passing the limit was not always enough
Cneo AK release: Cryptococcus neoformans cell lysis inducers, primary screen, AK release luminescence, single concentration; C. neoformans lysis, adenylate kinase release luminescence, 4 h; normalised: neutral wells 0, clomiphene wells 100; lysis activity, % at 15 µM; 360,000 compounds, 0.2% hits; AID 651654, 2012;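 active = mean lysis activity across replicates of at least 80%, whatever share of replicates individually reach that level; inactive = mean lysis activity below 80%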
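Material – Cryptococcus neoformans yeast cells · Quantity – 5 × 10^6 yeast cells/mL · Buffer or medium – YPD medium · Compound – single dose · Timing – 4 h static compound exposure, 37 °C, read 1 h post-reagent · Signal – adenylate kinase release luminescence · Read-out basis – lysis from increased AK signal · Benchmarks – Clomiphene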
PGC1a acetyl inh: inhibitors of PGC1a acetylation signal, primary screen, cell-based, U2OS, AlphaScreen, inhibitor mode; AlphaScreen anti-acetyl-lysine; with virally co-expressed GCN5 acetyltransferase; inhibition, % at 15.6 µM; 350,000 compounds, 0.17% hits; AID 651687, 2012;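 active = every replicate shows inhibition of at least 40%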;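 note: 0% = neutral control wells and 100% = positive control wells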
PglD inh: C. jejuni PglD acetyltransferase inhibitors, primary screen, biochemical, DTNB colorimetric, single point; AID 602405, 2012; 360,000 compounds, 0.098% hits; UDP-N-acetylbacillosamine N-acetyltransferase PglD (Campylobacter jejuni); purified PglD enzyme, DTNB colorimetric CoA detection; inhibition, % at 12.5 µM; in the data active = inhibition above about 16%, passing the limit was not always enough
Numbers without * were called inactive; x = no result shown; + = active, no number. Shown are actives, neighbours in structure and some others; about 2.9% of the full set was active somewhere.

SMILES	Ecoli rRNA inh	FGF22 binding	Vif inh	Cneo AK release	PGC1a acetyl inh	PglD inh
C[C@H](CO)N1C[C@H](C)[C@@H](CN(C)C(=O)c2ccncc2)Oc2ncc(C3=CCCCC3)cc2C1=O	1	0	x	-4	-11	1
O=C(COc1ccc(S(=O)(=O)N2CCOCC2)cc1)Nc1cccc([N+](=O)[O-])c1	x	1	20	-1	x	2
CCc1ccc(O)c(-c2cc(C(=O)Nc3cccnc3)[nH]n2)c1	-37*	0	0	-1	7	-7
O=C(O)c1ccccc1NC(=O)c1cc(-c2ccccc2)nc2ccccc12	-30	3.9*	0	6	x	-2
CC(NC(=O)c1ccccc1N)c1ccccc1 (configuration not stated)	10	43*	13	x	x	x
CCCNC(=O)N[C@@H]1CC[C@H](CCNS(=O)(=O)c2cccc(F)c2)O[C@H]1CO	2	0	x	2	-10	0
COc1ccc(C#Cc2ccc([C@H]3[C@H]4CN(C(=O)Nc5ccccc5F)CCCCN4[C@H]3CO)cc2)cc1	-2	0	x	-4	4	1
CCN1c2ccccc2NC2C1C(C(C)=O)C(=O)N2c1ccc(Cl)cc1 (configuration not stated)	-15	0	+	0	-8	2
O=C(C1CCCC1)N1CC2(C1)[C@H](c1ccccc1)[C@H](CO)N2CC1CCCC1	-33	x	x	x	5	x
O=[N+]([O-])c1ccc(Oc2ccc(S(=O)(=O)Nc3ccccc3)cc2)cc1	x	x	-9	1	1	-2
CN1C(=O)/C(=C/c2ccccc2OCc2cccc(F)c2)N(C)C1=S	x	x	-7	10	-19	-3
CC(C)Cn1cnc2c(c1=N)C(c1ccccc1)C1=C(CC(C)(C)CC1=O)O2 (configuration not stated)	-38*	0	-3	x	x	x
CCOC(=O)c1c(NC(=O)COC(=O)c2ccccn2)sc2c1CCC2	-18*	0	-6	0	2	6
C[C@H]1CN([C@@H](C)CO)S(=O)(=O)c2ccc(-c3cccnc3)cc2O[C@H]1CN(C)Cc1cncnc1	1	0	x	-4	10	-3
O=C(/C=C/Nc1ccccc1O)c1ccco1	3	1	0	x	-3	x
Cc1cccc(NC(=O)Nc2ccc(Cl)c(Cl)c2)n1	-26*	0	-7	0	0	-1
Cc1ccc(NC(=O)COc2ccccc2C#N)cc1S(=O)(=O)N1CCCCCC1	-25*	0	-10	1	-18	6
O=C(Nc1ccc(Br)cc1)C1CC(c2c(F)cccc2Cl)=NO1 (configuration not stated)	-3	0	-12	-1	-5	1
Cc1ccc2nc(SCC(=O)Nc3ccc(C(N)=O)cc3)[nH]c2c1	-8	43*	10	x	-13	x
COc1cccc(C(=O)Nc2ccc3c(c2)C(=O)N(C)C[C@@H](OC)[C@@H](C)CN(C(=O)C2CCCC2)[C@H](C)CO3)c1	-3	0	x	-2	x	4
Cc1c(NC(=O)COC(=O)C23CC4CC(CC(O)(C4)C2)C3)c(=O)n(-c2ccccc2)n1C	10	44*	-6	x	x	x
CC(C)C(=O)Nc1cc(S(=O)(=O)Nc2cccc(Cl)c2)ccc1Cl	-22*	0	2	1	-9	2
C/C(=N/NC(=O)c1ccc(-c2ccccc2)cc1)c1cccc(O)c1	-26*	0	-1	2	x	2
Cn1cc(CNCc2cnc3ccccn23)c(-c2ccc(Oc3ccccc3)cc2)n1	-24	44*	-2	x	x	x
Cc1ccc(C(=O)c2cc3ccccc3o2)cc1[N+](=O)[O-]	22	43*	3	-2	-4	-6
SMILES	Ecoli rRNA inh	FGF22 binding	Vif inh	Cneo AK release	PGC1a acetyl inh	PglD inh
COc1ccc(CN(C)C[C@@H]2Oc3c(NC(=O)Nc4cccc5ccccc45)cccc3C(=O)N([C@@H](C)CO)C[C@@H]2C)cc1	2	0	x	114*	-6	1
NS(=O)(=O)c1ccc(NCc2cnc3ccccc3n2)cc1	2	43*	-5	3	3	-2
CSCC[C@H](NC(=O)N1CCn2c1nc1ccccc12)C(=O)N1CCCCC1	-17*	0	0	-2	-5	0
COc1cc(CN2CCN(c3ccccc3F)CC2)c([N+](=O)[O-])cc1OC	-3	44*	-6	-2	-12	x
O=CN1CCC(=O)N(Cc2ccccc2)c2ccccc21	x	x	-8	1	-7	0
CCC(=O)Nc1ccc2c(c1)C(=O)N(C)C[C@@H](OC)[C@H](C)CN[C@@H](C)CO2	2	0	x	102*	8	-49
CCCC(=O)Nc1ccc2c(c1)C(=O)N(C)C[C@H](OC)[C@@H](C)CN(C(=O)c1cccnc1)[C@H](C)CO2	1	0	x	90*	-2	2
O=C(C[C@@H]1CC[C@H]2[C@@H](COC[C@@H](O)CN2Cc2cccc(C(F)(F)F)c2)O1)NCCc1ccncc1	-4	0	x	4	-14	-1
CCOC(=O)/C(C)=N/NC(=O)c1ccc([N+](=O)[O-])cc1	15	44*	-14	x	-1	x
CO[C@@H]1CN(C)C(=O)c2ccc(NC(C)=O)cc2OC[C@@H](C)NC[C@@H]1C	-1	x	x	x	x	x
C(=N\N1CCN(Cc2cccc3ccccc23)CC1)/c1cccnc1	-30*	0	2	x	x	x
C[C@@H]1CN([C@@H](C)CO)S(=O)(=O)c2ccc(C3=CCCC3)cc2O[C@H]1CN(C)Cc1ccccc1F	4	0	x	2	22	5
Cc1ccc(-c2cc(C(=O)OCC(=O)N(C)C3CCS(=O)(=O)C3)c3ccccc3n2)o1 (configuration not stated)	8	43*	-3	x	x	x
COc1cc(N=Nc2cccc(S(N)(=O)=O)c2)c2ccccc2c1N	-60	0	53*	-1	x	4
CCN1CC=C2C(C#N)=C(N)C(C#N)(C#N)C(CCc3ccccc3)C2C1 (configuration not stated)	x	x	79*	-10	0	-3
Cc1ncc(CN2CCCC(C(=O)Nc3ccc(-c4cccc(F)c4)cc3)C2)s1 (configuration not stated)	-31*	0	1	-1	x	5
CC1=CCC(C(=O)O)C(C(=O)Nc2nc3ccc(S(C)(=O)=O)cc3s2)C1 (configuration not stated)	x	x	4	0	-2	2
CC(c1ccccc1)n1c(SCC(=O)N2CC(=O)Nc3ccccc32)nc2ccccc2c1=O (configuration not stated)	x	x	-9	x	x	x
C=C(C)Cn1c(CCn2c3ccccc3c3ccccc32)n[nH]c1=S	x	0	-2	x	x	x
COc1ccc(-c2nc(CN3CCN(c4ncnc5ccccc45)CC3)c(C)o2)c(OC)c1	-20	44*	-5	x	x	x

Screens deposited in PubChem BioAssay by Broad Institute.
